Screening results: PubChem BioAssay, Johns Hopkins Ion Channel Center
An excerpt weighted towards active compounds, which were near 3.8% of everything screened.
KCNQ1 inh: blocks the human KCNQ1 potassium channel; CHO-K1 KCNQ1, FluxOR thallium flux fluorescence; active compounds read high; P51787; actives 1.3% (n = 310,000); B-score at 10 µM;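 active = compounds whose thallium flux B-score, printed positive for inhibition, exceeds three library SD while starting fluorescence stays within three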;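 also: channel opened by potassium depolarization with thallium stimulus after 20 min compound exposure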
KCNK9 inh-1: human KCNK9 channel inhibition; Q9NPC2; HEK293 KCNK9, FluxOR thallium flux fluorescence; active compounds read low; B-score at 10 µM; actives 1.2% (n = 310,000); AID 488922;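 active = ratio B-score over 3 SD below the library mean, with starting fluorescence within 5 SD of its mean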;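 also: negative B-score means less thallium flux so channel inhibition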
KCNK3 inh: human KCNK3 channel inhibition, primary screen; O14649; CHO-KCNK3 thallium flux, FluxOR fluorescence; active compounds read low; B-score at 10 µM; actives 0.84% (n = 340,000);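 active = B-score under library mean minus 4 SD, starting fluorescence ratio at most library mean plus 5 SD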;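 also: more negative B-score means stronger inhibition of thallium flux through KCNK3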
Target sequence (O14649 whole entry, looked up): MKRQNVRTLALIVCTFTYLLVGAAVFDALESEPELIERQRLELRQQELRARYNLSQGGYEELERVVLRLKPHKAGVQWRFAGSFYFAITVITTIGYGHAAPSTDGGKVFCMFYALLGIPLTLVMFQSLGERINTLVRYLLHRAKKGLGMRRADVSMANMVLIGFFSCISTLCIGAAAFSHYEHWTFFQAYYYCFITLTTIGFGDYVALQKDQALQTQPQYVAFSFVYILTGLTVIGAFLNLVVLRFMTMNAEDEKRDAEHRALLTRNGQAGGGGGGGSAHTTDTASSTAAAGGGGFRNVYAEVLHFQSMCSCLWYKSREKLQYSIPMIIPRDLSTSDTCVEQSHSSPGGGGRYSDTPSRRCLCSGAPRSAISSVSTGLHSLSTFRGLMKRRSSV
KCNQ1 act: potentiators or activators of human KCNQ1 potassium channel | B-score at 10 µM | actives 0.35% (n = 310,000) | AID 2648 | CHO-K1 KCNQ1, thallium flux FluxOR fluorescence; active compounds read high;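 active = fluorescence ratio B-score, a plate-corrected score, at least three library SD, with initial intensity B-score within 5 SD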
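assay system = KCNQ1-transfected CHO-K1 cells | medium = assay buffer with matched DMSO | probe or stimulus = depolarizing K+/Tl+ stimulus, K2SO4 and Tl2SO4 each 12.5 mM in 5x stock | dosing = single dose | incubation = dye 90 min, compound 20 min, room temperature | detection = kinetic FluxOR fluorescence, 10 s baseline plus 110 s post-stimulus | evaluation = ratio B score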
hERG rescue: hERG (human) protection from proarrhythmic block; Q12809; CHO-hERG, FluxOR thallium flux, dofetilide IC70 present; activation (rescue from dofetilide block), less the hit threshold, % at 10 µM; actives 0.51% (n = 310,000);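 active = activation above the mean of controls blocked by dofetilide plus 5 SD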;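 also: thallium influx through hERG after potassium depolarization seen as dye fluorescence rise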
Kir21 inh: inhibitors of mouse Kir2.1 inward-rectifier potassium channel; P35561; HEK293-Kir2.1, FluxOR thallium flux fluorescence; active compounds read low; B-score at 10 µM; actives 0.85% (n = 310,000); AID 1672;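 active = fluorescence ratio B-score at or below minus 3 SD of library scores, with starting-brightness B-score within 2 SD, cut at about -4.2 in these data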;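 also: channel flux triggered by added potassium and thallium sulfate stimulus; B-score of peak minus minimum fluorescence over baseline after thallium stimulus; more negative B-score means stronger Kir2.1 block with less thallium influx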
hERG inh: blocks human hERG, in counter-screen for Kir2.1 inhibitors. hERG-expressing cells, thallium flux. shares compounds with Kir21 inh. inhibition, % at 10 µM. actives 20% (n = 320);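 also: host cells are CHO cells stably expressing hERG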
KCNK9 inh-2: tests whether Kir2.1 inhibitors also affect human KCNK9 | shares compounds with Kir21 inh | inhibition, % at 10 µM | KCNK9-expressing cells, ion flux inhibition | actives 5% (n = 320)
Kir21 ephys inh: inhibitors of mouse Kir2.1 potassium channel. shares compounds with Kir21 inh. Kir2.1 cells, automated patch-clamp current inhibition. inhibition, % at 25 µM. actives 71% (n = 320)
Active calls of the source: *. Unless noted, no rule for the calls is given here.

What do the screens show for `Cc1[nH]n(-c2ccccc2)c(=O)c1C(c1ccc([N+](=O)[O-])cc1)c1c(C)[nH]n(-c2ccccc2)c1=O`?
KCNQ1 inh: 7*; KCNK9 inh-1: inactive; KCNK3 inh: inactive; KCNQ1 act: inactive; hERG rescue: -8; Kir21 inh: 0.2

Results for Cc1c(-c2cccc(Cl)c2)nc2ccccc2c1C(=O)N1CCC2(CC1)OCCO2 ?
KCNQ1 inh: inactive; KCNK9 inh-1: inactive; KCNK3 inh: inactive; KCNQ1 act: inactive; hERG rescue: -12; Kir21 inh: 1.3

Results for Cc1cc(C)n(CCOC(=O)C2C(C=C(Cl)Cl)C2(C)C)n1 (configuration not stated) ?
KCNQ1 inh: inactive; KCNK9 inh-1: inactive; KCNK3 inh: inactive; KCNQ1 act: inactive; hERG rescue: -4; Kir21 inh: -9.8*; hERG inh: inactive; KCNK9 inh-2: inactive; Kir21 ephys inh: 41%*

What do the screens show for `CCc1ccc(CNCCc2ccc(F)cc2)cc1`?
KCNQ1 inh: inactive; KCNK9 inh-1: inactive; KCNK3 inh: inactive; KCNQ1 act: inactive; hERG rescue: -9; Kir21 inh: -0.49

Results for Cc1c(C(=O)c2ccccc2)c2ccccc2n1C ?
KCNQ1 inh: inactive; KCNK9 inh-1: inactive; KCNK3 inh: inactive; KCNQ1 act: inactive; hERG rescue: -12; Kir21 inh: -0.94

How did COc1ccc(Cc2nccc3cc(OC)c(OC)cc23)cc1OC do in these assays?
KCNQ1 inh: inactive; KCNK9 inh-1: inactive; KCNK3 inh: inactive; KCNQ1 act: inactive; hERG rescue: -16; Kir21 inh: -8.3*

What do the screens show for `CN1CCN(CC#CCOc2ccc(Cl)cc2)CC1`?
KCNQ1 inh: inactive; KCNK9 inh-1: inactive; KCNK3 inh: inactive; KCNQ1 act: inactive; hERG rescue: 9.8*; Kir21 inh: -0.99

Results for C[N+]1(CCC(C(N)=O)(c2ccccc2)c2ccccc2)CCCCC1 ?
KCNQ1 inh: inactive; KCNK9 inh-1: inactive; KCNQ1 act: inactive; hERG rescue: -4; Kir21 inh: 0.97

How did C/C(=N\Nc1cccc2ccccc12)c1c(O)n(Cc2ccccc2)c(=O)[nH]c1=O do in these assays?
KCNQ1 inh: inactive; KCNK9 inh-1: -7.2*; KCNK3 inh: inactive; KCNQ1 act: inactive; hERG rescue: -1; Kir21 inh: 1.4

Results for Clc1ccc(C(Cl)(Cl)Cl)c(Cl)c1 ?
KCNK3 inh: inactive

What do the screens show for `Cc1[nH]c2ccc(OC(F)(F)F)cc2c1CCNCc1ccc(Cl)cc1`?
KCNQ1 inh: inactive; KCNK9 inh-1: inactive; KCNK3 inh: inactive; KCNQ1 act: inactive; hERG rescue: -28; Kir21 inh: -7.2*

How did CC1=Nc2ccccc2/C1=C/c1c(O)[nH]c(=O)[nH]c1=O do in these assays?
KCNQ1 inh: inactive; KCNK9 inh-1: inactive; KCNK3 inh: inactive; KCNQ1 act: inactive; hERG rescue: -2; Kir21 inh: 0.48
